Here are results for three compounds from article PMC5096746 (Drug Design, Development and Therapy, 2016).

Data set [1] has as its system NO (nitrite) in RAW264.7 mouse macrophages. Kind of data set: Nitric oxide. The data set is classed as cell-based. The note with it: 20 µM compound, LPS-stimulated, LPS alone 20.46±1.03.
Data set [2] concerns TNFα. Put plainly: In vitro TNFα assay. The note with it: Mus musculus, RAW264.7, read-out: TNFα inhibition. The class given is cell-based. The method, boiled down: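 Macrophages grown in RPMI 1640 with 10% FBS, penicillin and streptomycin. Cells preincubated with cytochalasin D (2.5 μM/10^6 cells) for 30 min, then seeded at 2×10^6 cells/mL. LPS added with test compound or celecoxib at 20 μM for 24 h. Supernatant TNFα measured by sandwich ELISA (TMB substrate, 30 min dark, H2SO4 stop, A450) against kit standard.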

Data set [3] relates to carrageenan-induced rat-paw edema. Kind of data set: Carrageenan-induced rat-paw edema, in vivo anti-inflammatory activity. Set-up: species or system Wistar rats. The note with it: oral, dose equimolar to ibuprofen 20 mg/kg; for Anti-inflammatory activity (% inhibition ± SEM) 3 hours: 3 hours post-carrageenan; for Anti-inflammatory activity (% inhibition ± SEM) 4 hours: 4 hours post-carrageenan. In general terms: In the carrageenan paw model, swelling and tenderness develop within hours.

Data set [4] concerns gastric mucosa. Put plainly: Acute ulcerogenic activity. The note with it: rats. The class given is in vivo. A digest of the protocol: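 Rats; controls received 0.5% carboxymethyl cellulose. After dosing, rats were fed a normal diet for 17 h and then killed. Stomachs opened along the greater curvature and mucosa examined under microscopy. Scoring: 0.5 redness, 1 spot ulcer, 1.5 haemorrhagic streaks, 2 ulcers >3 but <5, 3 ulcers >5. Severity index = treated-group mean score minus control mean.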

Marks after values point to notes of the source that are not given here.

In general, inhibition refers to the share of the control response that was lost under treatment. Turning to `Cc1ccc(-c2cc(C(F)(F)F)nn2-c2ccc(S(N)(=O)=O)cc2)cc1` [Celecoxib, celecoxib], the “NO (nitrite/mg, mmol/mg) 20 µM” value in data set [1] is 7.53 ± 0.23 mmol/mg; in data set [1] (listed as celecoxib) it was 7.53 mmol/mg. The inhibition at 20 µM in data set [2] stood at 72%.
Turning to `c1ccc(COc2ccc(-c3nn(-c4ccccc4)cc3CNc3ccccc3)cc2)cc1` [Compound 5a, N-((3-(4-(Benzyloxy)phenyl)-1-phenyl-1H-pyrazol-4-yl)methyl)aniline], in data set [3], the “Anti-inflammatory activity (% inhibition ± SEM) 3 hours” value is given as 50.77±4.28 ^c % and the “Anti-inflammatory activity (% inhibition ± SEM) 4 hours” value is listed as 47.91±4.39 ^c %.
With `CC(C)Cc1ccc(C(C)C(=O)O)cc1` (stereo not drawn) [Ibuprofen, ibuprofen], in data set [4] (60 mg/kg), the “Gastric ulceration / mucosal damage (histopathology, in words)” value was “mucosal cell damage”. For the same compound, the “Ulcerogenic activity (severity index ± SEM)” value in data set [4] (60 mg/kg oral, killed after 17 hours, mean score minus control score) was found to be 1.16±0.4. Further, in data set [3], the “Anti-inflammatory activity (% inhibition ± SEM) 3 hours” value is 81.32±0.59 ^a % and the “Anti-inflammatory activity (% inhibition ± SEM) 4 hours” value was 79.23±0.4 ^a %.
